CRFBP-R2 agonist: CRF-BP/CRF-R2 complex agonism. HEK293 CRF-R2/CRF-BP, calcium dye fluorescence (FLIPR); percent of saturating CRF peptide response. activation, % at 13.2 µM. actives 0.46% (n = 350,000). AID 588473;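 active = activation of at least 50%, plus an integration ratio under a set limit after plate pattern correction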
OXTR potentiate: human OXTR potentiation | CHO-OTR cells, Fluo-8 calcium fluorescence, potentiator mode; 0% = oxytocin EC15, 100% = EC100 | P30559 | AID 2445 | activation, % at 3 µM | actives 0.061% (n = 320,000);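 active = activation above that plate's cutoff, the mean activation of tested compounds plus 3 SD, cut at about 6.6% in these data, passing the limit was not always enough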
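assay system = CHO-OTR cells, human receptor | schedule = compound 6 min at room temperature before oxytocin, 100 s read | detection = Fluo-8 intracellular calcium fluorescence, ex 470-495, em 515-575 nm | evaluation = normalized max/min fluorescence ratio, % activation | control set = EC15 oxytocin alone as 0%, 75 nM oxytocin (EC100) as 100%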
zfTRPN1 agonist: agonists of zebrafish TRPN1 channel | actives 0.18% (n = 220,000) | activation, % at 3 µM | HEK293 zebrafish TRPN1-YFP, Fluo-8 calcium fluorescence; 100% = response to 87 µM carbachol | AID 1424;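 active = activation above its plate's cutoff, the mean activation of test wells on that plate plus 3 SD, cut at about 19% in these data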
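Material – zebrafish TRPN1-YFP in HEK293 cells · Doses – 3 µM single point · Schedule – dye 1 h 37 °C plus 30 min RT · Signal – Fluo-8 calcium fluorescence, excitation 470-495 nm, emission 515-575 nm · Read-out – % activation versus carbachol response · Control set – carbachol high, DMSO low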
V1R ag counter: V1a receptor agonism, counter-screen for OXTR agonists; P37288; activation, % at 3 µM; actives 0.25% (n = 320,000); CHO-V1R cells, Fluo-8 calcium fluorescence, agonist mode; 0% DMSO, 100% 3 nM vasopressin;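 active = activation above the mean activation of all tested compounds plus 3 SD, per screening run, cut at about 20% in these data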;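 note: signal is peak over basal fluorescence ratio across a 100 second FLIPR read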
OXTR agonist: activates the human oxytocin receptor; P30559; CHO-OTR cells, Fluo-8 calcium fluorescence; normalized: DMSO 0%, oxytocin 100%; actives 0.32% (n = 320,000); activation, % at 3 µM;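 active = activation above the mean of all tested compounds plus 3 SD, cutoff set per screening run, cut at about 20% in these data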;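 note: peak over basal fluorescence ratio from a 100 s FLIPR kinetic read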
TRPML3 agonist: agonists of human TRPML3 channel | activation, % at 3 µM | AID 1448 | actives 0.29% (n = 220,000) | Q8TDD5 | HEK293 TRPML3-YFP, Fluo-8 calcium fluorescence; 100% = the carbachol control signal;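 active = activation above its plate's cutoff, the mean activation of the plate's test wells plus 3 SD, cut at about 12% in these data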
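Test system – HEK293 line with stable expression of human TRPML3-YFP channel · Control set – carbachol 87 µM final as high control (100%), DMSO as low control (0%) · Signal – Fluo-8 calcium dye fluorescence, ex 470-495, em 515-575 nm · Incubation – 1-h 37 °C dye load, 5-s basal, 120-s post-compound reads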
Hits are given with their value; . = inactive; / = no result given. Most compounds without a hit are left out; they make up all but 0.83% or so of the library.

SMILES	CRFBP-R2 agonist	OXTR potentiate	zfTRPN1 agonist	V1R ag counter	OXTR agonist	TRPML3 agonist
C[C@H]1CN=C(N(C)C)N1CCc1ccc(F)cc1	.	.	/	.	.	/
COCc1nc2oc3ccc(F)cc3c(=O)c2cc1C(=O)OC	.	/	/	/	/	/
Cn1c(Cc2ccccc2)nnc1SCC(=O)c1ccc(Br)s1	.	.	.	.	.	38
COc1ccc(C2C(C(=O)c3cccs3)=C(O)C(=O)N2c2nncs2)cc1 (configuration not stated)	265	.	.	.	.	.
O=C(c1cc(COc2c(F)cccc2F)on1)N1CC[C@@H]2CCCC[C@H]2C1	.	/	/	/	/	/
CCOc1ccc(N/C(SCc2cccc([N+](=O)[O-])c2)=C(/C#N)C(N)=O)cc1	.	.	.	.	.	.
C#CCNC(=O)c1ccc(OCc2ccccc2)cc1Cl	.	.	.	.	.	.
CC(C)(C(N)=O)N1CCN(c2ncc(C(F)(F)F)cc2Cl)CC1	.	.	.	.	.	.
COc1cccc(C2C=C(c3ccc(OC)cc3OC)Nc3nnnn32)c1 (configuration not stated)	81	.	.	.	.	.
O=c1c2ccccc2nc(-c2ccc(Cl)c(Cl)c2)n1O	55	.	.	.	.	.
OCC[n+]1ccc(/C=C/c2c[nH]c3ccccc23)cc1	119	.	.	.	.	.
NC(=O)c1c(NC(=O)c2c(F)cccc2F)sc2c1CCN(Cc1ccccc1)C2	.	.	/	.	.	/
CCN(CC)S(=O)(=O)c1cc(NC(=O)c2ccc3c(c2)NC(=O)C(C)S3)ccc1C (configuration not stated)	.	.	/	.	.	/
O=C(CCc1nc2ccccc2c(=O)[nH]1)Nc1cc(C(F)(F)F)ccc1N1CCCC1	.	.	/	.	.	/
CC(C)(C)C(=O)NC(=S)NNC(=O)c1ccncc1	.	.	.	.	.	.
CCn1ncc(C2=NOC(C(=O)NCC(C)C)C2)c1C (configuration not stated)	.	.	.	.	.	.
Cc1ccc(S(=O)(=O)N(Cc2ccccc2)Cc2ccco2)cc1	.	.	.	.	.	45
CCOC(=O)/C(=C/c1ccc(N2CCC(c3ccccc3)=N2)cc1)C(C)=O	254	/	.	/	/	.
Cc1ccc(-c2c(C(=O)N/N=C/c3ccsc3)nnn2-c2nonc2N)cc1	.	.	/	36	39	/
Cc1cccc(NC(=S)NNc2ncc(C(F)(F)F)cc2Cl)c1	.	.	.	.	.	.
COc1ccc(C2C=C(c3ccc(C)cc3)Nc3ncnn32)cc1 (configuration not stated)	.	/	.	/	/	.
O=C(CCc1nc(-c2ccccc2F)no1)NCCc1ccccc1Cl	.	.	.	.	.	.
CC1=C(C(N)=O)C(c2ccc(Br)cc2)n2nc(CCCO)nc2N1 (configuration not stated)	.	.	/	.	.	/
Cc1cccc(N2C(=O)C(O)=C(C(=O)c3cccs3)C2c2ccc(C(C)C)cc2)n1 (configuration not stated)	62	.	.	33	33	.
CC(C)c1ccc(N2C(=O)/C(=C/N(C)C)SC2=S)cc1	.	.	.	25	38	.
N#CC1=C(N)OC2=C(CC/C2=C\c2ccccc2Cl)C1c1ccccc1Cl (configuration not stated)	91	.	.	.	.	.
CN(C)S(=O)(=O)c1ccc2c(c1)/C(=C/c1cc3c([nH]1)CCCC3)C(=O)N2	122	.	/	25	35	/
COc1ccc(N=Nc2nc3ccc(Br)cc3n2C)cc1	.	.	39	.	.	30
CCCc1cc(=O)oc2cc(OCC(=O)NCCN3CCOCC3)c(Cl)cc12	.	/	/	/	/	/
CCN(CC)CCCNc1ccc2ncn3c4ccc(O)cc4c(=O)c1c23	215	/	/	/	/	/

Screening results as filed in PubChem.
